Assay results: ChEMBL document CHEMBL4354849, “[1,2,5]Oxadiazolo[3,4-b]pyrazine-5,6-diamine Derivatives as Mitochondrial Uncouplers for the Potential Treatment of Nonalcoholic Steatohepatitis” (J Med Chem, 2020)
Calls of active or inactive are those of the source. The rule behind the calls is not given here.

Columns and labels:
Mus musculus [1] = test: Effect on core body temperature in C57BL/6J mouse at 25 to 100 mg/kg, po measured 1 to 24 hrs post dose by rectal probe thermometer based assay; type: ADME, organism-based; details: in vivo
Method in brief: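 Male C57BL/6 mice, 11 weeks old, given single oral gavage doses of 25, 50 or 100 mg/kg, or vehicle (90% methylcellulose/2% Tween80/8% DMSO). Core temperature was read by rectal probe thermometer at 1, 2, 4 and 24 h after dosing. n=5–6 per group.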

Mus musculus [2] = test: Improvement in liver fibrosis in Stelic C57BL/6 mouse model of streptozotocin-induced NASH assessed as effect on liver Cd146 mRNA expression at 25 mg/kg/day, po for 21 days
Mus musculus [3] = test: Improvement in liver fibrosis in Stelic C57BL/6 mouse model of streptozotocin-induced NASH assessed as effect on serum ALT level at 25 mg/kg/day, po administered in high-fat diet for 21 days; type: functional, organism-based
Method in brief: (§1)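 STAM NASH model: male C57BL/6 mice got 200 µg streptozotocin subcutaneously at day 2 of life, then high-fat diet from 4 weeks. At 6 weeks they were randomized, 8 per group. Drug was mixed into the high-fat diet at 25 mg/kg/d for 21 days. Killed at 9 weeks by cardiac puncture under isoflurane. Food intake was measured per cage of 4 every 3–4 days.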

Mus musculus [4] = test: Improvement in liver fibrosis in Stelic C57BL/6 mouse model of streptozotocin-induced NASH assessed as increase in plasma cholesterol at 25 mg/kg/day, po administered in high-fat diet for 21 days; type: functional, organism-based; method in brief: as §1
[5] = Induction of mitochondrial uncoupling in rat L6 cells assessed as oxygen consumption rate measured over 90 mins by oxygen consumption rate by seahorse assay; type: mitochondria, Mitochondria
Mus musculus [6] = test: Improvement in liver fibrosis in Stelic C57BL/6 mouse model of streptozotocin-induced NASH assessed as reduction in plasma triglyceride at 25 mg/kg/day, po administered in high-fat diet for 21 days; type: functional, organism-based; method in brief: as §1
Mus musculus [7] = test: Improvement in liver fibrosis in Stelic C57BL/6 mouse model of streptozotocin-induced NASH assessed as liver fibrosis score at 25 mg/kg/day, po administered in high-fat diet for 21 days by Picrosirius ed staining based assay (reference value: 0.91 +/- 0.25); type: functional; method in brief: as §1
Mus musculus [8] = test: Induction of energetic stress in Stelic C57BL/6 mouse model of streptozotocin-induced NASH assessed as effect on AMPK-dependent ACC activity at 25 mg/kg/day, po administered in high-fat diet for 21 days by Western blot analysis; type: organism-based; details: in vivo, 504 h
[9] = Drug level in C57BL/6J mouse liver at 50 mg/kg, po measured after 1 hr by LC-MS analysis; type: ADME, organism-based; details: read-out: Drug uptake
Method in brief: (§2)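 Male C57BL/6 mice, 12 weeks old, chow-fed, given a single 50 mg/kg oral gavage bolus in 90% methylcellulose/2% Tween80/8% DMSO. Killed by cervical dislocation at 1 h. Tissues were rinsed, snap-frozen, powdered and homogenized, then extracted into 90% acetonitrile/10% methanol. Quantified by LC-MS/MS against standards spiked into vehicle-treated tissue, normalized to tissue weight. n=3.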

Mus musculus [10] = test: Induction of hyperglycemia in Stelic C57BL/6 mouse model of streptozotocin-induced NASH at 25 mg/kg/day, po administered in high-fat diet for 21 days; type: organism-based; details: in vivo, 504 h; method in brief: as §1
Mus musculus [11] = test: Effect on ballooning in Stelic C57BL/6 mouse model of streptozotocin-induced NASH at 25 mg/kg/day, po administered in high-fat diet for 21 days; type: ADME, organism-based; details: in vivo, 504 h; method in brief: as §1
Mus musculus [12] = test: Improvement in liver fibrosis in Stelic C57BL/6 mouse model of streptozotocin-induced NASH assessed as improvement in pathologist derived steatosis score at 25 mg/kg/day, po administered in high-fat diet for 21 days; type: functional, organism-based; method in brief: as §1
Mus musculus [13] = test: Improvement in liver fibrosis in Stelic C57BL/6 mouse model of streptozotocin-induced NASH assessed as effect on liver MMP2 mRNA expression at 25 mg/kg/day, po administered in high-fat diet for 21 days; type: functional, organism-based
[14] = Drug level in C57BL/6J mouse quadricep muscle at 50 mg/kg, po measured after 1 hr by LC-MS analysis; type: ADME, organism-based, Quadriceps femoris; details: read-out: Drug uptake; method in brief: as §2
Mus musculus [15] = test: Induction of energetic stress in Stelic C57BL/6 mouse model of streptozotocin-induced NASH assessed as effect on AMPK activity at 25 mg/kg/day, po administered in high-fat diet for 21 days by Western blot analysis; type: organism-based; details: in vivo, 504 h
Mus musculus [16] = test: Improvement in liver fibrosis in Stelic C57BL/6 mouse model of streptozotocin-induced NASH assessed as effect on liver Gfap mRNA expression at 25 mg/kg/day, po for 21 days
Mus musculus [17] = test: Improvement in liver fibrosis in Stelic C57BL/6 mouse model of streptozotocin-induced NASH assessed as effect on liver Tgfb1 mRNA expression at 25 mg/kg/day, po administered in high-fat diet for 21 days; type: functional, organism-based
[18] = Drug level in C57BL/6J mouse kidney at 50 mg/kg, po measured after 1 hr by LC-MS analysis; type: ADME, organism-based; details: read-out: Drug uptake; method in brief: as §2
Mus musculus [19] = test: Improvement in liver fibrosis in Stelic C57BL/6 mouse model of streptozotocin-induced NASH assessed as effect on liver Timp1 mRNA expression at 25 mg/kg/day, po administered in high-fat diet for 21 days; type: functional, organism-based
Mus musculus [20] = test: Effect on food intake in Stelic C57BL/6 mouse model of streptozotocin-induced NASH assessed as reduction in food intake at 25 mg/kg/day, po administered in high-fat diet for 21 days; type: ADME, organism-based; details: in vivo, 504 h; method in brief: as §1
Mus musculus [21] = test: Improvement in liver fibrosis in Stelic C57BL/6 mouse model of streptozotocin-induced NASH assessed as effect on liver alphaSMA mRNA expression at 25 mg/kg/day, po administered in high-fat diet for 21 days; type: functional, organism-based
Mus musculus [22] = test: Improvement in liver fibrosis in Stelic C57BL/6 mouse model of streptozotocin-induced NASH assessed as NAS score at 25 mg/kg/day, po administered in high-fat diet for 21 days (reference value: 4.6 +/- 0.7); type: functional; method in brief: as §1
[23] = Drug level in C57BL/6J mouse white adipose tissue at 50 mg/kg, po measured after 1 hr by LC-MS analysis; type: ADME, organism-based; details: read-out: Drug uptake; method in brief: as §2
[24] = Drug level in C57BL/6J mouse heart at 50 mg/kg, po measured after 1 hr by LC-MS analysis; type: ADME, organism-based; details: read-out: Drug uptake; method in brief: as §2
Mus musculus [25] = test: Improvement in liver fibrosis in Stelic C57BL/6 mouse model of streptozotocin-induced NASH assessed as effect on liver Cd146 mRNA expression at 25 mg/kg/day, po administered in high-fat diet for 21 days; type: functional, organism-based
Mus musculus [26] = test: Improvement in liver fibrosis in Stelic C57BL/6 mouse model of streptozotocin-induced NASH assessed as improvement in inflammation score at 25 mg/kg/day, po administered in high-fat diet for 21 days; type: functional, organism-based; method in brief: as §1
Mus musculus [27] = test: Improvement in liver fibrosis in Stelic C57BL/6 mouse model of streptozotocin-induced NASH assessed as effect on liver Col1a1 mRNA expression at 25 mg/kg/day, po administered in high-fat diet for 21 days; type: functional, organism-based
[28] = Drug level in C57BL/6J mouse brain at 50 mg/kg, po measured after 1 hr by LC-MS analysis; type: ADME, organism-based; details: read-out: Drug uptake; method in brief: as §2
Mus musculus [29] = test: Improvement in liver fibrosis in Stelic C57BL/6 mouse model of streptozotocin-induced NASH assessed as effect on liver Gfap mRNA expression at 25 mg/kg/day, po administered in high-fat diet for 21 days; type: functional, organism-based
Mus musculus [30] = test: Improvement in liver fibrosis in Stelic C57BL/6 mouse model of streptozotocin-induced NASH assessed as decrease in liver triglyceride content at 25 mg/kg/day, po administered in high-fat diet for 21 days; type: functional, organism-based; method in brief: as §1
Mus musculus [31] = test: Improvement in liver fibrosis in Stelic C57BL/6 mouse model of streptozotocin-induced NASH assessed as effect on plasma AST level at 25 mg/kg/day, po administered in high-fat diet for 21 days; type: functional, organism-based; method in brief: as §1

Question: For `Fc1cccc(Nc2nc3nonc3nc2Nc2ccccc2F)c1`, which Activity (Mus musculus [1]) is on record?
Answer: Its Activity is “Non-Toxic”.

Question: What about the Activity (Mus musculus [2]) of the same compound?
Answer: The Activity was “inactive”.

Question: And the Activity (Mus musculus [3])?
Answer: The Activity was “Active”.

Question: And the Activity (Mus musculus [4])?
Answer: The Activity was “inactive”.

Question: What about the EC50 [5] of the same compound?
Answer: The EC50 was 190 nM.

Question: And the Activity (Mus musculus [6])?
Answer: Its Activity is “inactive”.

Question: What about the Activity (Mus musculus [7]) of the same compound?
Answer: The Activity was 0.49.

Question: And the Activity (Mus musculus [8])?
Answer: Its Activity is “Non-Toxic”.

Question: And the concentration at 1 h [9]?
Answer: The concentration at 1 h was 13400 nM.

Question: What about the Activity (Mus musculus [10]) of the same compound?
Answer: Its Activity is “Non-Toxic”.

Question: And the Activity (Mus musculus [11])?
Answer: Its Activity is “Non-Toxic”.

Question: And the Activity (Mus musculus [12])?
Answer: The Activity was “inactive”.

Question: And the Activity (Mus musculus [13])?
Answer: Its Activity is “inactive”.

Question: What about the concentration at 1 h [14] of the same compound?
Answer: Its concentration at 1 h is 260 nM.

Question: And the Activity (Mus musculus [15])?
Answer: Its Activity is “Non-Toxic”.

Question: And the Activity (Mus musculus [16])?
Answer: Its Activity is “inactive”.

Question: And the Activity (Mus musculus [17])?
Answer: Its Activity is “inactive”.

Question: What about the concentration at 1 h [18] of the same compound?
Answer: The concentration at 1 h was 4830 nM.

Question: What about the Activity (Mus musculus [19]) of the same compound?
Answer: Its Activity is “inactive”.

Question: And the Activity (Mus musculus [20])?
Answer: The Activity was “Non-Toxic”.

Question: And the Activity (Mus musculus [21])?
Answer: Its Activity is “inactive”.

Question: And the Activity (Mus musculus [22])?
Answer: The Activity was 3.9.

Question: What about the concentration at 1 h [23] of the same compound?
Answer: Its concentration at 1 h is 2850 nM.

Question: What about the concentration at 1 h [24] of the same compound?
Answer: The concentration at 1 h was 2090 nM.

Question: And the Activity (Mus musculus [25])?
Answer: Its Activity is “inactive”.

Question: What about the Activity (Mus musculus [26]) of the same compound?
Answer: Its Activity is “Active”.

Question: What about the Activity (Mus musculus [27]) of the same compound?
Answer: The Activity was “inactive”.

Question: And the concentration at 1 h [28]?
Answer: Its concentration at 1 h is 850 nM.

Question: And the Activity (Mus musculus [29])?
Answer: The Activity was “inactive”.

Question: And the Activity (Mus musculus [30])?
Answer: The Activity was “Active”.

Question: And the Activity (Mus musculus [31])?
Answer: The Activity was “inactive”.
